Experimental data as given in article PMC4861071 (Chemical communications (Cambridge, England), 2016).
Read-outs that look alike come from different tables or passages of the source.

Columns and labels:
[1] = system: human renal Caki-1 cancer cell line; settings: read-out: IC50 Caki-1; cisplatin dissolved in H2O; ref [24]; cited from earlier work
[2] = system: non-tumorigenic human embryonic kidney cell lines HEK-293T; settings: read-out: IC50 HEK-293T; cisplatin dissolved in H2O; ref [24]; cited from earlier work
[3] = system: human renal Caki-1 cancer cell line; test: Cell viability; format: cell-based; settings: read-out: IC50 Caki-1; 72 h incubation; dissolved in 1% DMSO, diluted with water
In short: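 Growth inhibition measured by BluePresto assay in human renal Caki-1 cancer cells, run in parallel with human colon HCT 116 and DLD1 cancer lines and non-tumorigenic HEK-293T cells. Cells were exposed to test compound for 72 h. Compounds were dissolved in 1% DMSO and diluted with water before addition to the culture medium. Cisplatin reference was dissolved in water.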

[4] = system: thioredoxin reductase (TrRx); test: Thioredoxin reductase activity in treated Caki-1 cells; format: cell-based, human; settings: 5 µM, 24 hour incubation
In short: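 Caki-1 cells were incubated with 5 µM test compound or 0.1% DMSO vehicle for 5, 12 and 24 h. Endogenous thioredoxin reductase activity was then assayed in soluble whole-cell lysates. Percent inhibition is relative to vehicle-treated cells at 24 h.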

[5] = system: plasmid (pBR322) DNA; settings: cited from earlier work

Molecule	IC50 [3] [µM]	inhibition of thioredoxin reductase activity [4] [%]	further results
N.N.[Cl][Pt][Cl] [cisplatin]			IC50 [1]: 29 ± 4.11 µM; IC50 [2]: 3.27 ± 0.13 µM
[Ru(p-cymene)Cl2(μ-dppm)AuCl] [compound 7]			interaction with plasmid (pBR322) DNA ([5]; previously described compounds, ref [26]): lack of interaction

The next lines start with results.

IC50 [3] [µM]	Molecule	inhibition of thioredoxin reductase activity [4] [%]	further results
27.1 ± 2	CC(C)c1cccc(C(C)C)c1-n1ccn(-c2c(C(C)C)cccc2C(C)C)[c]1=[Au][Cl] [compound 1, [(IPr)AuCl]]	17	
35.6 ± 3.7	[Ru(p-cymene)Cl2(η^1-dppm)] [compound 9]	44	interaction with plasmid DNA ([5]; ref [31]): weakly reduced supercoiling in plasmid DNA
5.2 ± 0.9	[Ru(p-cymene)Cl2(μ-dppm)Au(IPr)]ClO4 [compound 13]	63	
